From ChEMBL document CHEMBL1134562, “Fluorosulfonyl- and bis-(beta-chloroethyl)amino-phenylamino functionalized pyrazolo[4,3-e]1,2,4-triazolo[1,5-c]pyrimidine derivatives: irreversible antagonists at the human A3 adenosine receptor and molecular modeling studies” (J Med Chem, 2001) come the findings set out here.

In general, inhibition refers to the relative decrease from the control value, in per cent.

Test [1] concerns the target T1, Adenosine receptor A3 (Homo sapiens) (UniProt P0DMS8).
T1 sequence (whole entry): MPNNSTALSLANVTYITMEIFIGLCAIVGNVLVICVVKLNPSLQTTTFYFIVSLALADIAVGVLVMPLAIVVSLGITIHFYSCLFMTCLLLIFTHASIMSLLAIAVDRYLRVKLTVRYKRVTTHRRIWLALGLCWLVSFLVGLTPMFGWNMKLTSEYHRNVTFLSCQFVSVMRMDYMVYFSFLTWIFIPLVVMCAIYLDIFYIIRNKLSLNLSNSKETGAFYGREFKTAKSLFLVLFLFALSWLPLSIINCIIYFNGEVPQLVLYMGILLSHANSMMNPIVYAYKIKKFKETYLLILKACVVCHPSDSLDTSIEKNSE
The experiment in a line: Irreversible inhibition of […]-AB-MECA binding to human adenosine A3 receptor at 100 nM. In outline: (§1)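 Membranes from CHO cells stably expressing human A3 receptor, preincubated 1 h at room temperature with compound (DMSO ≤1%), then washed 9 times by centrifugation/resuspension in 50 mM Tris, 10 mM Mg2+, 1 mM EDTA pH 7.4 with 0.02% CHAPS; adenosine deaminase 3 units/mL throughout.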

In test [2] the target is T1, Adenosine receptor A3 (Homo sapiens). Nature of the test: Irreversible inhibition of […]-AB-MECA binding to human adenosine A3 receptor at 10 nM. Summed up:
as §1

The target is the same in test [3]. The experiment in a line: Irreversible inhibition of […]-AB-MECA binding to human adenosine A3 receptor at 1 nM. Summed up: as §1

`CCn1cc2c(nc(NC(=O)Nc3ccc(N(CCCl)CCCl)cc3)n3nc(-c4ccco4)nc23)n1`: the inhibition in test [1] amounted to 18%; in test [2], 0%; in test [3], 0%.
On to `CCCn1cc2c(nc(NC(=O)Nc3ccc(S(=O)(=O)F)cc3)n3nc(-c4ccco4)nc23)n1`, for which the inhibition in test [1] came out at 79%; in test [2] it was 70%; in test [3], 47%.
Take `Cn1cc2c(nc(NC(=O)Nc3ccc(N(CCCl)CCCl)cc3)n3nc(-c4ccco4)nc23)n1`: the inhibition in test [1] is 22%; in test [2] it was 11%; in test [3] it was 0%.
For the compound `CCCCn1cc2c(nc(NC(=O)Nc3ccc(S(=O)(=O)F)cc3)n3nc(-c4ccco4)nc23)n1`, the values for the inhibition in test [1], in test [2] and in test [3] were 73%, 40% and 31%, respectively.
With `CCn1cc2c(nc(NC(=O)Nc3ccc(S(=O)(=O)F)cc3)n3nc(-c4ccco4)nc23)n1`, the inhibition was determined as 65% in test [1], 30% in test [2] and 4.1% in test [3].
With `CCCn1cc2c(nc(NC(=O)Nc3ccc(N(CCCl)CCCl)cc3)n3nc(-c4ccco4)nc23)n1`, the inhibition in test [1] came out at 16%; in test [2], 11%; in test [3], 7.8%.
Consider `CCCCn1cc2c(nc(NC(=O)Nc3ccc(N(CCCl)CCCl)cc3)n3nc(-c4ccco4)nc23)n1`, for which the inhibition in test [1] stood at 9%; in test [2], 7%; in test [3] it was 0%.
